Laboratory results from ChEMBL document CHEMBL4823277, “Novel chalcone-conjugated, multi-flexible end-group coumarin thiazole hybrids as potential antibacterial repressors against methicillin-resistant Staphylococcus aureus” (Eur J Med Chem, 2021).
Values after ≈ are worked out from the molar mass of the structure shown.

Tests used:
Type in all cases: functional
Pseudomonas aeruginosa [1] = experiment: Antibacterial activity against Pseudomonas aeruginosa ATCC 27853 by microbroth dilution method
Pseudomonas aeruginosa [2] = experiment: Antibacterial activity against Pseudomonas aeruginosa by microbroth dilution method
Staphylococcus aureus [3] = experiment: Antibacterial activity against Staphylococcus aureus by microbroth dilution method
Klebsiella pneumoniae [4] = experiment: Antibacterial activity against Klebsiella pneumonia by microbroth dilution method
Staphylococcus aureus [5] = experiment: Antibacterial activity against Staphylococcus aureus ATCC 25923 by microbroth dilution method
Acinetobacter baumannii = experiment: Antibacterial activity against Acinetobacter baumannii by microbroth dilution method
Staphylococcus aureus [6] = experiment: Antibacterial activity against methicillin-resistant Staphylococcus aureus N315 by microbroth dilution method
In short: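 Minimum inhibitory concentration against MRSA N315 determined by micro broth dilution in microdilution plates.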

Staphylococcus aureus [7] = experiment: Antibacterial activity against Staphylococcus aureus ATCC 29213 by microbroth dilution method
Escherichia coli [8] = experiment: Antibacterial activity against Escherichia coli by microbroth dilution method
Escherichia coli [9] = experiment: Antibacterial activity against Escherichia coli ATCC 25922 by microbroth dilution method
Enterococcus faecalis [10] = experiment: Antibacterial activity against Enterococcus faecalis by microbroth dilution method
Escherichia coli [11] = experiment: (§1) Potentiation of (Z)-4-((bis(2-hydroxyethyl)amino)methyl)-7-((1-(4-methoxyphenyl)-3-oxo-3-(thiazol-2-yl)prop-1-en-2-yl)oxy)-2H-chromen-2-one-induced antibacterial activity against Escherichia coli assessed as (Z)-4-((bis(2-hydroxyethyl)amino)methyl)-7-((1-(4-methoxyphenyl)-3-oxo-3-(thiazol-2-yl)prop-1-en-2-yl)oxy)-2H-chromen-2-one MIC
Klebsiella pneumoniae [12] = experiment: Potentiation of(Z)-4-((bis(2-hydroxyethyl)amino)methyl)-7-((1-(4-methoxyphenyl)-3-oxo-3-(thiazol-2-yl)prop-1-en-2-yl)oxy)-2H-chromen-2-one-induced antibacterial activity against Klebsiella pneumoniae assessed as (Z)-4-((bis(2-hydroxyethyl)amino)methyl)-7-((1-(4-methoxyphenyl)-3-oxo-3-(thiazol-2-yl)prop-1-en-2-yl)oxy)-2H-chromen-2-one MIC
Staphylococcus aureus [13] = experiment: as §1, with “methicillin resistant Staphylococcus aureus N315” for “Escherichia coli”
Enterococcus faecalis [14] = experiment: as §1, with “Enterococcus faecalis” for “Escherichia coli”

| SMILES | MIC (Pseudomonas aeruginosa [1]) [µM] | MIC (Pseudomonas aeruginosa [2]) [µM] | MIC (Staphylococcus aureus [3]) [µM] | MIC (Klebsiella pneumoniae [4]) [µM] | MIC (Staphylococcus aureus [5]) [µM] | MIC (Acinetobacter baumannii) [µM] | MIC (Staphylococcus aureus [6]) [µM] | MIC (Staphylococcus aureus [7]) [µM] | MIC (Escherichia coli [8]) [µM] | MIC (Escherichia coli [9]) [µM] | MIC (Enterococcus faecalis [10]) [µM] | MIC (Escherichia coli [11]) | MIC (Klebsiella pneumoniae [12]) | MIC (Staphylococcus aureus [13]) | MIC (Enterococcus faecalis [14]) |
| --- | --- | --- | --- | --- | --- | --- | --- | --- | --- | --- | --- | --- | --- | --- | --- |
| O=C(/C(=C/c1c[nH]c2cc(Cl)ccc12)Oc1ccc2c(CN(CCO)CCO)cc(=O)oc2c1)c1nccs1 | 113 (≈ 64 µg/mL) | 226 (≈ 128 µg/mL) | 113 (≈ 64 µg/mL) | 57 (≈ 32.3 µg/mL) | 57 (≈ 32.3 µg/mL) | 113 (≈ 64 µg/mL) | 57 (≈ 32.3 µg/mL) | 57 (≈ 32.3 µg/mL) | 226 (≈ 128 µg/mL) | 226 (≈ 128 µg/mL) | 57 (≈ 32.3 µg/mL) |  |  |  |  |
| CCn1cc(C(=O)O)c(=O)c2cc(F)c(N3CCNCC3)cc21 [NORFLOXACIN] | 3 (≈ 0.958 µg/mL) | 25 (≈ 7.98 µg/mL) | 6 (≈ 1.92 µg/mL) | 13 (≈ 4.15 µg/mL) | 3 (≈ 0.958 µg/mL) | 25 (≈ 7.98 µg/mL) | 25 (≈ 7.98 µg/mL) | 6 (≈ 1.92 µg/mL) | 50 (≈ 16 µg/mL) | 25 (≈ 7.98 µg/mL) | 25 (≈ 7.98 µg/mL) | 0.781 10^-3mM | 0.203 10^-3mM | 0.781 10^-3mM | 0.781 10^-3mM |
| CCn1cc(/C=C(\Oc2ccc3c(CN(CCO)CCO)cc(=O)oc3c2)C(=O)c2nccs2)c2ccccc21 | 57 (≈ 31.9 µg/mL) | 114 (≈ 63.8 µg/mL) | 29 (≈ 16.2 µg/mL) | 229 (≈ 128 µg/mL) | 7 (≈ 3.92 µg/mL) | 57 (≈ 31.9 µg/mL) | 114 (≈ 63.8 µg/mL) | 57 (≈ 31.9 µg/mL) | 229 (≈ 128 µg/mL) | 229 (≈ 128 µg/mL) | 14 (≈ 7.84 µg/mL) |  |  |  |  |
| O=C(/C(=C/c1ccccc1)Oc1ccc2c(CN(CCO)CCO)cc(=O)oc2c1)c1nccs1 | 520 (≈ 256 µg/mL) | 520 (≈ 256 µg/mL) | 260 (≈ 128 µg/mL) | 1040 (≈ 512 µg/mL) | 1040 (≈ 512 µg/mL) | 1040 (≈ 512 µg/mL) | 130 (≈ 64 µg/mL) | 1040 (≈ 512 µg/mL) | 1040 (≈ 512 µg/mL) | 260 (≈ 128 µg/mL) | 130 (≈ 64 µg/mL) |  |  |  |  |
| O=C(/C(=C/c1ccc(Br)cc1)Oc1ccc2c(CN(CCO)CCO)cc(=O)oc2c1)c1nccs1 | 1090 (≈ 621 µg/mL) | 272 (≈ 155 µg/mL) | 68 (≈ 38.9 µg/mL) | 1090 (≈ 621 µg/mL) | 272 (≈ 155 µg/mL) | 543 (≈ 310 µg/mL) | 136 (≈ 77.7 µg/mL) | 272 (≈ 155 µg/mL) | 1090 (≈ 621 µg/mL) | 543 (≈ 310 µg/mL) | 136 (≈ 77.7 µg/mL) |  |  |  |  |
| O=C(/C(=C/c1ccc(Cl)cc1)Oc1ccc2c(CN(CCO)CCO)cc(=O)oc2c1)c1nccs1 | 243 (≈ 128 µg/mL) | 61 (≈ 32.1 µg/mL) | 243 (≈ 128 µg/mL) | 486 (≈ 256 µg/mL) | 243 (≈ 128 µg/mL) | 243 (≈ 128 µg/mL) | 121 (≈ 63.8 µg/mL) | 243 (≈ 128 µg/mL) | 486 (≈ 256 µg/mL) | 486 (≈ 256 µg/mL) | 243 (≈ 128 µg/mL) |  |  |  |  |
| O=C(/C(=C/c1ccc([N+](=O)[O-])cc1)Oc1ccc2c(CN(CCO)CCO)cc(=O)oc2c1)c1nccs1 | 238 (≈ 128 µg/mL) | 476 (≈ 256 µg/mL) | 119 (≈ 64 µg/mL) | 238 (≈ 128 µg/mL) | 60 (≈ 32.3 µg/mL) | 238 (≈ 128 µg/mL) | 7 (≈ 3.76 µg/mL) | 119 (≈ 64 µg/mL) | 119 (≈ 64 µg/mL) | 119 (≈ 64 µg/mL) | 119 (≈ 64 µg/mL) |  |  |  |  |
